Data published in ChEMBL document CHEMBL1250511, “Discovery of pyridazinopyridinones as potent and selective p38 mitogen-activated protein kinase inhibitors” (J Med Chem, 2010).

How the values were obtained:
[1] = test system: THP-1; assay: Antiinflammatory activity in human THP1 cells assessed as inhibition of LPS-induced TNFalpha production after 3 hrs; type: functional, cell-based; details: THP-1, 3 h
Summary of the method: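 THP-1 cells (1.5 × 10^6/mL in RPMI 1640, 10% heat-inactivated FBS, 30 μM βME) given 3-fold serial DMSO dilutions of compound, then LPS. Incubation 3 h at 37 °C, 5% CO2. Secreted TNFα measured in medium by MSD electrochemiluminescence. Results expressed as percent of control relative to DMSO (HI) and no-LPS (LO) wells.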

[2] = Antiinflammatory activity in human whole blood cells assessed as inhibition of TNF-alpha-induced IL8 production after 16 to 18 hrs; type: functional, cell-based
Summary of the method: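 Heparinized blood from healthy, nonmedicated volunteers (final 50% in RPMI 1640/10% human AB serum) was preincubated 1 h at 37 °C, 5% CO2 with ten-point compound titrations. It was then stimulated with TNFα (final 1 nM) overnight (16-18 h). Plasma IL-8 was measured by MSD ECL sandwich immunoassay.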

[3] = target: Mitogen-activated protein kinase 14 (Homo sapiens, UniProt Q16539); assay: Inhibition of p38alpha MAP kinase
Mitogen-activated protein kinase 14, sequence (Q16539 whole entry): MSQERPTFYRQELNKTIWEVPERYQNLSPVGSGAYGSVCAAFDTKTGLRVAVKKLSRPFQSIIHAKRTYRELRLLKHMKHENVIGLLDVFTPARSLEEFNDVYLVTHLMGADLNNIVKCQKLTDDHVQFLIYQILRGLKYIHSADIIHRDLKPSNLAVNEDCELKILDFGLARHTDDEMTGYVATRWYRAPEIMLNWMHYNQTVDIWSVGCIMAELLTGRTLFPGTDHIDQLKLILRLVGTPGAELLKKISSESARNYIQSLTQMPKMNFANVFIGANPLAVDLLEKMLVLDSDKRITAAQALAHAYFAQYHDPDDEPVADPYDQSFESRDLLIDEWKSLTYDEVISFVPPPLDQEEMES

[4] = AUC in Sprague-Dawley rat at 2 mg/kg, po; type: ADME, organism-based; parameters: dose 2 mg/kg, route oral; details: plasma
[5] = Volume of distribution at steady state in Sprague-Dawley rat at 2 mg/kg, iv; type: ADME, organism-based; parameters: dose 2 mg/kg, route intravenous; details: in vivo, read-out: Vdss
Summary of the method: (§1)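 Single iv dose of 2.0 mg/kg, formulated in DMSO.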

[6] = Half life in Sprague-Dawley rat at 2 mg/kg, iv; type: ADME, organism-based; parameters: dose 2 mg/kg, route intravenous; details: in vivo; summary of the method: as §1
[7] = Oral bioavailability in Sprague-Dawley rat at 2 mg/kg; type: ADME, organism-based; details: in vivo
[8] = Clearance in Sprague-Dawley rat at 2 mg/kg, iv; type: ADME, organism-based; parameters: dose 2 mg/kg, route intravenous; details: in vivo; summary of the method: as §1
[9] = organism: Rattus norvegicus; assay: Antiarthritic activity in Lewis rat assessed as reduction in collagen-induced paw swelling; type: functional
Summary of the method: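 Arthritis induced by intradermal porcine type II collagen emulsified 1:1 in incomplete Freund's adjuvant. Animals were grouped at disease onset (10-12 days post-immunization) and dosed orally once daily for 7 days. Paw diameter was measured daily on days 0-7. Area under the paw-swelling curve gave percent inhibition versus vehicle.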

[10] = test system: Rattus norvegicus; assay: Antiinflammatory activity in po dosed Lewis rat assessed as inhibition of LPS-induced TNFalpha production administered 1 hrs prior to LPS challenge after 90 mins

Row | SMILES | IC50 [1] [nM] | IC50 [2] [nM] | IC50 [3] [nM] | also measured
1 | Cc1ccc(C(=O)O)cc1-c1cc2cnnc(-c3ccc(F)cc3F)c2n(C)c1=O | > 2500 | > 2500 | > 1000 | –
2 | Cn1c(=O)c(Cc2ccc(F)cc2F)cc2cnnc(-c3ccc(F)cc3F)c21 | 49 | 213 | 6.1 | –
3 | Cn1c(=O)c(Cc2ccc(F)cc2)cc2cnnc(-c3ccc(F)cc3F)c21 | 197 | 697 | 55.8 | –
4 | Cn1c(=O)c(Oc2ccc(F)cc2F)cc2cnnc(-c3ccc(F)cc3F)c21 | 107 | 70.5 | – | –
5 | Cn1c(=O)c(Oc2ccc(F)cc2)cc2cnnc(-c3ccc(F)cc3F)c21 | 235 | 227 | 78 | –
6 | CN(c1ccc(F)cc1)c1cc2cnnc(-c3ccc(F)cc3F)c2n(C)c1=O | 1140 | 1240 | 299 | –
7 | Cn1c(=O)c(Nc2ccc(F)cc2)cc2cnnc(-c3ccc(F)cc3F)c21 | 13.7 | 61.9 | – | –
8 | Cn1c(=O)c(Nc2ccc(F)cc2F)cc2cnnc(-c3ccc(F)cc3F)c21 | 4.5 | 11.7 | 0.9 | –
9 | Cn1c(=O)c(Nc2ccc(F)cn2)cc2cnnc(-c3ccc(F)cc3F)c21 | > 2500 | > 2500 | – | –
10 | Cn1c(=O)c(Nc2ncc(F)cc2F)cc2cnnc(-c3ccc(F)cc3F)c21 | 982 | > 2500 | – | –
11 | Cc1cnc(C(=O)NC2CC2)cc1-c1cc2cnnc(-c3ccc(F)cc3F)c2n(C)c1=O | 80.5 | 63.3 | 14.5 | –
12 | Cn1c(=O)c(-c2cc(C(=O)NC3CC3)ccc2Cl)cc2cnnc(-c3ccc(F)cc3F)c21 | 6.3 | 8.3 | 2.6 | –
13 | Cc1c(F)cc(C(=O)NC2CC2)cc1-c1cc2cnnc(-c3ccc(F)cc3F)c2n(C)c1=O | 1.1 | 1.6 | 1.4 | AUC [4]: 6740 ng·h/mL; Vd [5]: 1.19 L/kg; half-life [6]: 4.66 h; bioavailability [7]: 55%
14 | Cc1ccc(C(=O)NC2(C)CC2)cc1-c1cc2cnnc(-c3ccc(F)cc3F)c2n(C)c1=O | 14.5 | 27.4 | 3.1 | –
15 | Cc1ccc(C(=O)NC2CC2)cc1-c1cc2cnnc(-c3ccc(F)cc3F)c2n(C)c1=O | 2.1 | 1.8 | 2.7 | AUC [4]: 7630 ng·h/mL; Vd [5]: 1.04 L/kg; clearance [8]: 3.83 mL/min/kg; half-life [6]: 3.06 h; bioavailability [7]: 86%; ED50 [9]: 0.03 mg/kg; ED50 [10]: 0.06 mg/kg
16 | CNC(=O)c1ccc(C)c(-c2cc3cnnc(-c4ccc(F)cc4F)c3n(C)c2=O)c1 | 24.3 | 30 | – | –
17 | Cc1ccc(C(N)=O)cc1-c1cc2cnnc(-c3ccc(F)cc3F)c2n(C)c1=O | 19.3 | 21.3 | 2.7 | –
